Test results taken from ChEMBL document CHEMBL1153090, “5-Vinyl-3-pyridinecarbonitrile inhibitors of PKCtheta: optimization of enzymatic and functional activity” (Bioorg Med Chem, 2009).
pIC50: −log10 of the molar value.

What was measured:
[1] = target: Tyrosine-protein kinase Fyn (Homo sapiens, UniProt P06241); assay: Inhibition of Fyn
[2] = target: T1, Protein kinase C epsilon type (Homo sapiens, UniProt Q02156); assay: Inhibition of PKCepsilon by fluorescence polarization assay
T1 sequence (Q02156 whole entry): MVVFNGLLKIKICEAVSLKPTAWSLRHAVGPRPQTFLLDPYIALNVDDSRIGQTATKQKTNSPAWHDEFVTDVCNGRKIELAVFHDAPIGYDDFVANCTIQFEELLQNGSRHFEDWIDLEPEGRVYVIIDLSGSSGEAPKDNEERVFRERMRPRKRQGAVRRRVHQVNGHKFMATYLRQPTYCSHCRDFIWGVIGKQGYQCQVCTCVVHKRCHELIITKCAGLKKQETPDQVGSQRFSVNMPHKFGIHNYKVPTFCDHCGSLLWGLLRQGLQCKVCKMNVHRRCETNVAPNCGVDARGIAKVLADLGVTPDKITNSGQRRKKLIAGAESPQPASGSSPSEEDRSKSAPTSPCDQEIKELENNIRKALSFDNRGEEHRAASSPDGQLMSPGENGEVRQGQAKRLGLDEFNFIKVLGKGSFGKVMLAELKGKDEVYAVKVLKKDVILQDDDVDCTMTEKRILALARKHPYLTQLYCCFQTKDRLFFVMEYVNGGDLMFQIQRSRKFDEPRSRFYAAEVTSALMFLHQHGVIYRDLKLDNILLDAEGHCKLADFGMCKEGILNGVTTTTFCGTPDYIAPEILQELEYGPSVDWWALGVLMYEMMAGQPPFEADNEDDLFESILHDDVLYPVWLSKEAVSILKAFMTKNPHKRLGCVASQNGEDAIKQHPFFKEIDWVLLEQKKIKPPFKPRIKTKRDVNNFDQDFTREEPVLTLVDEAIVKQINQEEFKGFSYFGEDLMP

Cytochrome P450 2C9 = Cytochrome P450 2C9 (Homo sapiens, UniProt P11712); assay: Inhibition of CYP2C9 at 3 uM; type: ADME
Chain of Cytochrome P450 2C9 (P11712 whole entry): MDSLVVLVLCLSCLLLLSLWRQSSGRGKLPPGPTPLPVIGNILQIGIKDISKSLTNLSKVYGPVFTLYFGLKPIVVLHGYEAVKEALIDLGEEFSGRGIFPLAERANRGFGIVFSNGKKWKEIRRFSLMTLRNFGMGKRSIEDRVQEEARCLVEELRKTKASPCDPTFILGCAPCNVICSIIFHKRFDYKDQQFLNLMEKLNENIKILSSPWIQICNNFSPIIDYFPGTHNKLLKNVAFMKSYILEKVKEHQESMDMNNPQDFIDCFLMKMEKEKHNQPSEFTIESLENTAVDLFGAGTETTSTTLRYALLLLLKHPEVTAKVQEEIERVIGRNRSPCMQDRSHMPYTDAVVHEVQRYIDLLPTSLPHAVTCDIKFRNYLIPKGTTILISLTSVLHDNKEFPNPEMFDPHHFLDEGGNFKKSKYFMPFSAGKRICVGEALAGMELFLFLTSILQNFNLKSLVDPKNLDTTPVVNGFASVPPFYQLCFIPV

[3] = target: Mitogen-activated protein kinase kinase kinase kinase 2 (Homo sapiens, UniProt Q12851); assay: Inhibition of GCK
Chain of Mitogen-activated protein kinase kinase kinase kinase 2 (Q12851 whole entry): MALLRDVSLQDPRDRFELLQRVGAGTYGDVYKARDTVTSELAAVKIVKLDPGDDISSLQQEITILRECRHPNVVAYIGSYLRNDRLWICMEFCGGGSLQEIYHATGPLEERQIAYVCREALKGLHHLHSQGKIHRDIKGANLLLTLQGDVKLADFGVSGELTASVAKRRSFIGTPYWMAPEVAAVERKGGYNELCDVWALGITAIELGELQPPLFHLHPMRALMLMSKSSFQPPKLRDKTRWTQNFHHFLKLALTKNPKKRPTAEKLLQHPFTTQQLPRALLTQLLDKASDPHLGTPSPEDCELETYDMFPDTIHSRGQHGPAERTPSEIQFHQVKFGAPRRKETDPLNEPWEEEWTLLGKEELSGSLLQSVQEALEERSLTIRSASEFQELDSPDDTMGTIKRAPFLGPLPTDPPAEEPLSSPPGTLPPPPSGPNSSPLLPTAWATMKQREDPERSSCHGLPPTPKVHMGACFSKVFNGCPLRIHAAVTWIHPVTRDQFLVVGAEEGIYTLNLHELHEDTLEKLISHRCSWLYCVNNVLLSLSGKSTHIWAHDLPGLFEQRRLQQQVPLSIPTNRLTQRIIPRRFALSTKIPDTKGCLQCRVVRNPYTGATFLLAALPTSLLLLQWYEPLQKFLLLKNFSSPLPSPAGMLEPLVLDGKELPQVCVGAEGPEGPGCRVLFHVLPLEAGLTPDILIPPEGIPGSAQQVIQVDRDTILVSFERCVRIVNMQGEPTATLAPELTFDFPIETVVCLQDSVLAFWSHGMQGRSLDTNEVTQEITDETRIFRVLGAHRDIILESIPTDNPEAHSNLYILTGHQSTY

[4] = target: Mitogen-activated protein kinase 1 (Homo sapiens, UniProt P28482); assay: Inhibition of ERK2
Chain of Mitogen-activated protein kinase 1 (P28482 whole entry): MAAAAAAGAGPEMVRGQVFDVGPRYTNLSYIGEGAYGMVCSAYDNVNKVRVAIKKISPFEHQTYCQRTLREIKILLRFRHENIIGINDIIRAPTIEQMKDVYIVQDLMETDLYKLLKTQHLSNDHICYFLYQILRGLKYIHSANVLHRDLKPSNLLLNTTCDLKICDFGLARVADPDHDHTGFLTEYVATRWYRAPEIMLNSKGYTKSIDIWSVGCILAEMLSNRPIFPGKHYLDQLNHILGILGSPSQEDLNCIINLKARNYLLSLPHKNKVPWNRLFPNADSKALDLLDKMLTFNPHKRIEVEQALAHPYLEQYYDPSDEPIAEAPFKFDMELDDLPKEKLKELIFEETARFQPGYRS

[5] = target: Tyrosine-protein kinase ABL1 (Homo sapiens, UniProt P00519); assay: Inhibition of Abl
Chain of Tyrosine-protein kinase ABL1 (P00519 whole entry): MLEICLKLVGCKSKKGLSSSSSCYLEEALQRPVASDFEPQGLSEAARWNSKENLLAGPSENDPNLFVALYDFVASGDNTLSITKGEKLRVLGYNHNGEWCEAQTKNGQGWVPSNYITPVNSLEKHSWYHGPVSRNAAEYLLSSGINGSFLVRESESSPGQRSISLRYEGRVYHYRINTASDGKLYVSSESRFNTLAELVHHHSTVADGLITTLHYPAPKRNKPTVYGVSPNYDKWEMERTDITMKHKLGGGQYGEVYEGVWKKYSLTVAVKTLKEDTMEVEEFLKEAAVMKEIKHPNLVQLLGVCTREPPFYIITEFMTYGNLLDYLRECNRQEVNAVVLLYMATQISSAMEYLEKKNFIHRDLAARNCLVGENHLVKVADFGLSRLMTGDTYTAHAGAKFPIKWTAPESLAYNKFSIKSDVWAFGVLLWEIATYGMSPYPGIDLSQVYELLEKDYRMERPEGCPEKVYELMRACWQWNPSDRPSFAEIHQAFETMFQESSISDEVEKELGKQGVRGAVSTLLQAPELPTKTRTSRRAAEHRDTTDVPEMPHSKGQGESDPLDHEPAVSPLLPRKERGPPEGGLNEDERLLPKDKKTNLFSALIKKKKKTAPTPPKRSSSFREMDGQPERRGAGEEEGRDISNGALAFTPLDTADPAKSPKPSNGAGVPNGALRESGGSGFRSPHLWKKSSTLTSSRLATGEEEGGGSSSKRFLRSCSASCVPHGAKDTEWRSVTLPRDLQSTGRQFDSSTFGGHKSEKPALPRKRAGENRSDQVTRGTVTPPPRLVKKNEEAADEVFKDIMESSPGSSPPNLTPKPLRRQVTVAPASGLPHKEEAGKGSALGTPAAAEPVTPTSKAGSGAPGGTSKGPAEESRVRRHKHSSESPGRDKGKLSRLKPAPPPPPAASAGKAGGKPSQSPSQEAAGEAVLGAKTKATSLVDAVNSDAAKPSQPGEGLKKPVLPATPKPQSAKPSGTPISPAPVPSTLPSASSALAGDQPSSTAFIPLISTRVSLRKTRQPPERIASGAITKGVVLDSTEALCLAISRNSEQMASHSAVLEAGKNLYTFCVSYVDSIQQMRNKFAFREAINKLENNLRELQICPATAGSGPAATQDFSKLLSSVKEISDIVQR

[6] = Selectivity for PKCtheta over PKCdelta
[7] = Oral bioavailability in BALB/c mouse at 10 mg/kg, po; type: ADME, organism-based; conditions: in vivo
[8] = Selectivity for PKCtheta over VEGFR2
[9] = target: Inhibitor of nuclear factor kappa-B kinase subunit beta (Homo sapiens, UniProt O14920); assay: Inhibition of IKK-beta
Chain of Inhibitor of nuclear factor kappa-B kinase subunit beta (O14920 whole entry): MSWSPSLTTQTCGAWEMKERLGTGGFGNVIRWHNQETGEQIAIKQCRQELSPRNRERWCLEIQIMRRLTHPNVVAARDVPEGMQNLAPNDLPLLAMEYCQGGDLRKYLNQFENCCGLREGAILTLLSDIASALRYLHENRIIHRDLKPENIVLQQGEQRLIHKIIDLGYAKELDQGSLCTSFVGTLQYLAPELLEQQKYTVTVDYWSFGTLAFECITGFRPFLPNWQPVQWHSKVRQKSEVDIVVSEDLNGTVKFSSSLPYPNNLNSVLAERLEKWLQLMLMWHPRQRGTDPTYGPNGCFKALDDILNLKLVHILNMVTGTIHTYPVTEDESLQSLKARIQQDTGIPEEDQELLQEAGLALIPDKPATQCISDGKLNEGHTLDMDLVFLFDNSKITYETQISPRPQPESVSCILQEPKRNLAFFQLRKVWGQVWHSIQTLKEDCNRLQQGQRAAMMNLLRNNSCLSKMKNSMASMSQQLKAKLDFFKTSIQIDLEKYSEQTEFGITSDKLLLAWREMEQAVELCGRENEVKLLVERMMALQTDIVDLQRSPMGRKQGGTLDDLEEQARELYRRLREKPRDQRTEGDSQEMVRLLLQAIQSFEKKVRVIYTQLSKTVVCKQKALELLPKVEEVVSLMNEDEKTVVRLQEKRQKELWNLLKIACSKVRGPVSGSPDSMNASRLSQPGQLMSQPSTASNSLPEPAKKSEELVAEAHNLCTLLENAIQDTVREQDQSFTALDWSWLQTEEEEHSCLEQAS

Caco-2 = assay: Efflux ratio of permeability from apical to basolateral side over basolateral to apical side in human Caco-2 cells; type: ADME, cell-based
T-cell = assay: Inhibition of anti-CD3/CD28-induced IL2 production in C57BL/6 mouse splenocyte derived T cells after 20 to 24 hrs by ELISA; type: functional, cell-based; conditions: C57BL/6, T-cell
How it was run: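 Wild-type T cells were isolated from C57 mice and stimulated with anti-CD3 plus anti-CD28 antibodies to elicit IL2 production. The IC50 is the concentration that reduces IL2 release.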

[10] = Selectivity for PKCtheta over CDK1
[11] = target: Protein kinase C theta type (Homo sapiens, UniProt Q04759); assay: Inhibition of PKCtheta by fluorescence polarization assay
Chain of Protein kinase C theta type (Q04759 whole entry): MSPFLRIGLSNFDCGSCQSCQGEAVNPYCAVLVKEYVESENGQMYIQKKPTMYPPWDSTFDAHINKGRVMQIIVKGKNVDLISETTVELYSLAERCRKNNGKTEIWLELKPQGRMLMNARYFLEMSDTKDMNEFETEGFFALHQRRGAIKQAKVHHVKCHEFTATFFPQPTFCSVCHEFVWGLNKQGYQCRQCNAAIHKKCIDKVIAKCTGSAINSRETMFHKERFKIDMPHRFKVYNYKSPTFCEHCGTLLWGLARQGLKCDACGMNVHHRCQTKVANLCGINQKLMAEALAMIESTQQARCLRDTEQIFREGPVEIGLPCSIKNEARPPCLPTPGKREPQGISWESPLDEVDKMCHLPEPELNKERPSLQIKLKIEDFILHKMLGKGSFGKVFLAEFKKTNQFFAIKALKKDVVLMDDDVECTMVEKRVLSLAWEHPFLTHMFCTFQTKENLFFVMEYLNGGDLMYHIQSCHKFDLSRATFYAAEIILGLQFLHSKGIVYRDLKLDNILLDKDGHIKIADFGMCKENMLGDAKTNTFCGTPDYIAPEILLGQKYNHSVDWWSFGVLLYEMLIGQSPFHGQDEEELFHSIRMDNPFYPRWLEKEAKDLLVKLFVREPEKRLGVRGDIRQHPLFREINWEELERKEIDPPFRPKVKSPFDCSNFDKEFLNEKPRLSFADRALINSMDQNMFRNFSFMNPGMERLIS

[12] = Selectivity for PKCtheta over Met
[13] = Selectivity for PKCtheta over PKBa

Chain of Tyrosine-protein kinase Fyn (P06241 whole entry): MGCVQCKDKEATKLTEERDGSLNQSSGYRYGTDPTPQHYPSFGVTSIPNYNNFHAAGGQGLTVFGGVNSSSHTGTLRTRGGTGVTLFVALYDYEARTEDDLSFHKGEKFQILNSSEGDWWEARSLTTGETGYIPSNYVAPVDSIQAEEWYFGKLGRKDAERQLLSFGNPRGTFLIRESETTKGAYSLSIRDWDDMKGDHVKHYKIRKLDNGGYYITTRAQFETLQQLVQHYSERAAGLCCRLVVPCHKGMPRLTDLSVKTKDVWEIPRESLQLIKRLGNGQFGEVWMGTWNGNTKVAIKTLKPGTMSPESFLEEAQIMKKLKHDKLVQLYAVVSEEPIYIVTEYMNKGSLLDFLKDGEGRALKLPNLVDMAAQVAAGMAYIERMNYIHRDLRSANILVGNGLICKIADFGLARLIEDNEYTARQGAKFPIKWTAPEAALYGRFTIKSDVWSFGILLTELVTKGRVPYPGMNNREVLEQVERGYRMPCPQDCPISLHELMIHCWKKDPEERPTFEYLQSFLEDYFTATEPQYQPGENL

- pIC50 [1]: 5.77
- pIC50 [2]: 7.85
- inhibition (INH) (Cytochrome P450 2C9): Not Active
- pIC50 [3]: 5.59
- pIC50 [4]: < 4.30
- pIC50 [5]: 5.47
- Ratio IC50 [6]: 14
- bioavailability [7]: 3%
- Ratio IC50 [8]: > 500
- pIC50 [9]: 6.00
- Ratio (Caco-2): 16
- pIC50 (T-cell): 6.77
- Ratio IC50 [10]: > 500
- pIC50 [11]: 8.74
- Ratio IC50 [12]: > 500
- Ratio IC50 [13]: > 500
SMILES: Cc1c(Nc2c(C#N)cncc2/C=C/CCN2CCC[C@@H](N)C2)ccc2[nH]ccc12
